In ChEMBL document CHEMBL4834402, “Discovery of TAK-981, a First-in-Class Inhibitor of SUMO-Activating Enzyme for the Treatment of Cancer” (J Med Chem, 2021):

Key:
NEDD8 activating enzyme = molecular target: T1, NEDD8 activating enzyme (Homo sapiens, UniProt Q8TBC4); assay: Inhibition of recombinant NAE (unknown origin) in presence of ATP at Km concentration by HTRF assay; type: protein-complex assay
T1 sequence (Q8TBC4 whole entry): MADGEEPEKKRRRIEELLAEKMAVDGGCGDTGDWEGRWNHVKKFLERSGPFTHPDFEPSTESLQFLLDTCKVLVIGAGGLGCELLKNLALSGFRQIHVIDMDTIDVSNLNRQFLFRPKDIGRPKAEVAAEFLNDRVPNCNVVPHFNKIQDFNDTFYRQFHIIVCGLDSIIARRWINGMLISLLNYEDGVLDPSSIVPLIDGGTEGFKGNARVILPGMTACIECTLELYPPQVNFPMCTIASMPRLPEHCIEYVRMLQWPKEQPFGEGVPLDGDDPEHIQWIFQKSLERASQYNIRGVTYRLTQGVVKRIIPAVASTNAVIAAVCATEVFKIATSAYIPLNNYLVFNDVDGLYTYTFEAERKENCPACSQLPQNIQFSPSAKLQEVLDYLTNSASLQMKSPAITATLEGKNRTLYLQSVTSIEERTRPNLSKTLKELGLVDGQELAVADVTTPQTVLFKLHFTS
T1 sequence (Q13564 whole entry): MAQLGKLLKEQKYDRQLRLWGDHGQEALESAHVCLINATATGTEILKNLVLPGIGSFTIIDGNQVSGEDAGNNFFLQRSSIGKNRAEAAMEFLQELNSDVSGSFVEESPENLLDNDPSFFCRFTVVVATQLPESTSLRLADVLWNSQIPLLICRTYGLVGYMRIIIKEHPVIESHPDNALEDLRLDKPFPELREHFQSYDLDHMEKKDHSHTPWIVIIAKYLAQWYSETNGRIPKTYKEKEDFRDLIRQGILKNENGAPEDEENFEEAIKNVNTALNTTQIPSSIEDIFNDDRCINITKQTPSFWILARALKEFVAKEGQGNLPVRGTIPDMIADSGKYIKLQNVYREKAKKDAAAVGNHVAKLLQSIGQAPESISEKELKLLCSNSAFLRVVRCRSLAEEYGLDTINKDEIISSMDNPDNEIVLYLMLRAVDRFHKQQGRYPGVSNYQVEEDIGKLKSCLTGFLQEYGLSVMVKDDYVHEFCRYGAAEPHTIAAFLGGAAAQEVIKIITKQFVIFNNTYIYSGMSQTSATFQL

[1] = Half life in rat plasma at 1 mg/kg, iv; type: ADME, organism-based
[2] = Oral bioavailability in rat blood at 10 mg/kg; type: ADME, organism-based
SUMO-activating enzyme = SUMO-activating enzyme (Homo sapiens, UniProt Q9UBT2); assay: Inhibition of SAE in human HCT116 cells assessed as redistribution of SUMO2/3 proteins from nucleus to cytosol preincubated for 2 hrs followed by compound washout and measured after 8 hrs by immunofluorescence assay; type: cell-based, HCT-116
Procedure, shortened: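 Washout format of the SUMO2/3 immunofluorescence assay in HCT116 cells. Cells were exposed to a range of concentrations for 2 h, then washed free of compound.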

[3] = Dissociation constant , pKa of the compound; type: physicochemical

Chain of SUMO-activating enzyme (Q9UBE0 whole entry): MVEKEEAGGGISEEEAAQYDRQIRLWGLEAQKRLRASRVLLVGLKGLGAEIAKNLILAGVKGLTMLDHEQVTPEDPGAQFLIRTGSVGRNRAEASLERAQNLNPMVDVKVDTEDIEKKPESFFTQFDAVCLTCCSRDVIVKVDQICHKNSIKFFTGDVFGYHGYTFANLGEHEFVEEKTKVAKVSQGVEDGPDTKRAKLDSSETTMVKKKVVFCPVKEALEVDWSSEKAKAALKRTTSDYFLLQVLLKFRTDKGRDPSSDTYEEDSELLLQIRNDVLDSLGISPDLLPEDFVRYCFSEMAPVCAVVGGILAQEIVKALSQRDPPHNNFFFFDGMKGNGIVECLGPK
Chain of SUMO-activating enzyme (Q9UBT2 whole entry): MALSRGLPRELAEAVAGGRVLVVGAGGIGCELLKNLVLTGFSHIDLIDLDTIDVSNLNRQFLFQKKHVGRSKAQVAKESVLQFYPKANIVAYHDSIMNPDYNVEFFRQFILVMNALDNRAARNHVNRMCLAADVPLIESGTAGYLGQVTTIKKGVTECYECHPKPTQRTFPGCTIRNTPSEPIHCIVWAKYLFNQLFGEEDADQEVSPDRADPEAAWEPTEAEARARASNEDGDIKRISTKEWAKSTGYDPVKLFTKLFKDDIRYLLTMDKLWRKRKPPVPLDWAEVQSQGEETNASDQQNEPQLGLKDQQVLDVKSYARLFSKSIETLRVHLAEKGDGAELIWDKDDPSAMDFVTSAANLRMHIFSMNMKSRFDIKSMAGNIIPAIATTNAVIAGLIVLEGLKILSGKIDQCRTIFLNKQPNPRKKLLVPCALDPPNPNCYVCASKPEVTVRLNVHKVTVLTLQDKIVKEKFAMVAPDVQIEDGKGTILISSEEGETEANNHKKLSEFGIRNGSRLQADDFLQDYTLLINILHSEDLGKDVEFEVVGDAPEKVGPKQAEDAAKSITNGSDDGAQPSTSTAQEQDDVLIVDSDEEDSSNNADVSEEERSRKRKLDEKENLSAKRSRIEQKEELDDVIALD

Q: Which IC50 (NEDD8 activating enzyme) does the source give for `Cc1sc(C(=O)c2cncnc2N[C@@H]2C[C@H](COS(N)(=O)=O)[C@@H](O)C2)cc1[C@@H]1NCCc2ccc(Cl)cc21` here?
A: 0.96 µM

Q: What about the half-life [1] of the same compound?
A: 2.1 h

Q: And the bioavailability [2]?
A: 10%

Q: And the IC50 (SUMO-activating enzyme)?
A: 0.046 µM

Q: What about the pKa [3] of the same compound?
A: 3.6
